Bioassay records: PubChem BioAssay, several laboratories
Only some compounds are listed: those with a hit (about 4.3% of all), similar ones and a draw of the others.
Beta2AR agonist = human beta-2 adrenergic receptor agonism by FAP; response, % (test concentration not listed); 340,000 tested, 0.43% active; P07550; AID 504454; Am2.2-beta2AR cells, FAP receptor internalization, flow cytometry;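 active = response above a set limit, near 3 SD of response in nonfluorescent compounds, cut at about 42% in these data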
Target sequence (P07550 whole entry, looked up): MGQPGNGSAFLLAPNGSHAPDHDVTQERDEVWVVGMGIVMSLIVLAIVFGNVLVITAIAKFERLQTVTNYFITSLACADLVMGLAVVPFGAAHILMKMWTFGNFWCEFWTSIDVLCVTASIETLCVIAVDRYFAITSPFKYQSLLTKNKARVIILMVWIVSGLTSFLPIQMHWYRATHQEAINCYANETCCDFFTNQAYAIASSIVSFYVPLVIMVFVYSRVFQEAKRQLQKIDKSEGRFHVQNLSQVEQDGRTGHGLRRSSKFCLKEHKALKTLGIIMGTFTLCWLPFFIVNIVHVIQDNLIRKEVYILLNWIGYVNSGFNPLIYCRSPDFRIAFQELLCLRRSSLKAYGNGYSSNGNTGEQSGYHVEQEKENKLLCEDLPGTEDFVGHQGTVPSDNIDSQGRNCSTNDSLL
TAAR1 agonist = agonists of human TAAR1; Q96RJ0; CHO RD-HGA16 TAAR1, Fluo-8 calcium fluorescence; vehicle wells 0%, saturating PEA agonist 100%; activation, % at 3 µM; 360,000 tested, 0.99% active; AID 624467;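 active = activation above the mean activation of all test compounds in the run plus 3 SD, cut at about 38% in these data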
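Assay system: CHO-derived RD-HGA16 cells with stable Gα16 and human TAAR1; timing: 17-24 h seeding, 75 min 37 °C dye, 30 min RT; read-out: % activation from peak over basal fluorescence ratio, DMSO-to-PEA scaled; measured by: kinetic Fluo-8 calcium fluorescence; benchmarks: low control DMSO, high control PEA (EC100); doses: 3 µM single concentration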
m5-HT2A agonist = activates the mouse 5-HT2A serotonin receptor; CHO-K1 mHTR2A beta-arrestin complementation, luminescence; percent of 30 µM serotonin response; activation, % at 7.6 µM; P35363; 360,000 tested, 0.66% active;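 active = activation above a run cutoff, the mean activation of all tested compounds plus 3 SD, cut at about 14% in these data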;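 note: 0% = plate median of compound wells and 100% = 30 µM serotonin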
MC4R antagonist = human MC4R antagonism in cAMP assay; 360,000 tested, 0.48% active; inhibition, % at 6.5 µM; P32245; MC4R-expressing cells, MTII-stimulated cAMP, LANCE TR-FRET;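 active = inhibition above its plate's cutoff, the mean of tested wells on that plate plus 3 SD, cut at about 29% in these data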;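 note: 0% = Melanotan II alone and 100% = Melanotan II plus saturating MCL0020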
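Material: U2OS-MC4R stable cell line | Reagent: Melanotan II challenge after compound preincubation | Doses: One concentration, 6.5 µM nominal | Incubation: 30-min compound preincubation, 1-h Melanotan II challenge, 1-h detection, room temperature | Signal: TR-FRET cAMP assay | Replicates: One well per compound, no replicates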
TAAR1 antag = human TAAR1 antagonism; inhibition, % at 3 µM; CHO RD-HGA16 TAAR1, Fluo-8 calcium fluorescence, antagonist; AID 624466; 360,000 tested, 1.5% active;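 active = inhibition above a per-plate cutoff, the mean inhibition of test compounds on that plate plus 3 SD, cut at about 49% in these data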;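 note: 0% = DMSO plus EC80 beta-PEA response and 100% = DMSO alone without agonist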
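System: RD-HGA16 CHO cells with stable hTAAR1 and Gα16 | Probe or stimulus: EC80 β-phenethylamine stimulus | Dosing: 3 µM, single point | Times: Dye loading 75 min at 37 °C, then 30 min room temperature | Measured by: Fluo-8 calcium-sensitive fluorescence | Read-out basis: % inhibition of agonist calcium response | Replicates: n of 1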
MC4R ag barr = human MC4R agonism via beta-arrestin; P32245; U2OS MC4R beta-arrestin complementation, luminescence; percent of melanotan II response, DMSO zero; activation, % at 8.9 µM; 360,000 tested, 0.98% active; AID 540308;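 active = activation above a per-plate cutoff, the mean activation of sample wells on that plate plus 3 SD, cut at about 8% in these data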
B2AR ag CP1 = human beta-2 adrenergic receptor agonism, cherry pick; 1,100 tested, 25% active; percent response (surface receptor), % at 10 µM; Am2.2-beta2AR cells, FAP surface receptor, flow cytometry; active compounds read low; AID 540358; shares compounds with Beta2AR agonist;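 active = surface receptor percent response at or below 58%, roughly 3 SD from nonfluorescent compounds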
B2AR FAP counter = counter-screen for beta-2AR agonists: fluorescence in Am2.2 cells. shares compounds with Beta2AR agonist. FAP fluorogen flow cytometry, fluorescence counterscreen; active compounds read low. calls only at 10 µM. 1,100 tested, under 10 active. AID 588765;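 active = percent response below a set limit in fluorescence channel 1 and below 50% in channel 8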
Active calls of the source: *; i = inactive; . = no result shown.

SMILES	Beta2AR agonist	TAAR1 agonist	m5-HT2A agonist	MC4R antagonist	TAAR1 antag	MC4R ag barr	B2AR ag CP1	B2AR FAP counter
Cc1n[nH]c(=O)c2c(NC(=O)CSc3nc4ccccc4c(=O)n3C(C)C)oc(C)c12	6	2	4	14	-29	1	.	.
CCN(CC(=O)NCc1cccs1)C(=O)c1ccc(S(=O)(=O)Nc2ccccc2C)cc1	-2	9	0	9	5	-2	.	.
C=CCN1CC(COCc2ccccc2)OCCS1(=O)=O (configuration not stated)	.	0	.	.	-6	.	.	.
Cc1ccc(/C=C2/Sc3ccc(C(=O)N4CCN(C)CC4)cc3NC2=O)cc1	19	3	1	13	17	1	.	.
Cc1ccc(-c2nc(NC(=O)c3nn(C)cc3[N+](=O)[O-])sc2C)cc1	104*	0	-11	-28	0	-1	9.7*	i
N=c1n(CC(=O)c2ccc([N+](=O)[O-])cc2)c2ccccc2n1Cc1ccccc1	98*	2	-5	8	3	4	40*	i
Cc1ccc2c(c1)c1c(n2CC(O)CNC2CCCCC2)CCCC1 (configuration not stated)	53*	24	4	-2	11	9.0*	112	i
COc1ccc(C[C@H]2CN3C(=NC[C@@H]3Cc3ccc(O)cc3)N2CCNC(=O)c2ccc(C)c(Br)c2)cc1	47*	4	-16	4	-3	-1	94	i
Clc1ccc(-n2nnnc2Sc2ncnc3sccc23)cc1	54*	13	-8	-8	19	1	35*	i
C=CCc1cc(Cl)ccc1OCCCNC(C)C	62*	35	-3	-2	-3	1	98	i
COc1ccc(-n2nnnc2C(c2cccc(OC)c2OC)N2CCN(C/C=C/c3ccccc3)CC2)cc1 (configuration not stated)	.	0	-7	.	-23	.	.	.
CC1CCC(NC(=O)CCS(=O)(=O)c2ccc3c(c2)CCN3C(=O)C2CC2)CC1 (configuration not stated)	105*	1	7	-5	-11	1	18*	i
COc1ccccc1-c1csc(-n2ncc(C#N)c2N)n1	84*	-3	-9	-11	19	0	73	i
CC1(C)Cc2c(c(N3CCOCC3)nc3sc4c(NCCN)ncnc4c23)CO1	105*	1	-1	14	-1	3	10*	i
O=C(OCC(=O)c1ccc(Cl)s1)c1ccc(CO)cc1	-1	1	7	0	2	-3	.	.
Fc1ccc(-c2nn(-c3ccccc3)cc2CNCc2ccccc2)cc1	44*	16	4	0	27	1	91	i
CC(C)Oc1ccc(/C=N/NC(N)=S)cc1	-5	1	-3	-1	8	-2	92	i
Cc1cc(C)cc(N2C(=O)CC(Sc3nnnn3-c3ccccc3)C2=O)c1 (configuration not stated)	51*	4	3	27	21	0	114	i
CCCN(CCC)S(=O)(=O)c1ccc(NC(=O)Cc2cccs2)cc1	-1	10	-3	5	13	4	.	.
CCCc1cnc(N2CCN(C(=O)c3ccc(F)cc3)CC2)nc1	5	6	-4	7	1	-1	.	.
CCOc1cccc(CN2CCC(Oc3ccc(C(=O)N4CCCC4)cc3)CC2)c1	-6	0	-5	8	-22	-2	114	i
CC(=O)c1c(C)[nH]c(C(=O)NCc2cccc(Cl)c2)c1C	2	6	-5	9	-29	-1	.	.
CN(C)CCNC(=O)c1cccc(-c2cnc3c(NC=O)cc(-c4ccc(F)cc4)cn23)c1	.	0	-10	-12	3	-1	.	.
O=C(Nc1ccccc1)Nc1cc(Cl)cc(Cl)c1	11	6	11	8	20	1	.	.
COCCn1c(SCc2nnc(-c3ccccc3)o2)nc2sc3c(c2c1=O)CCC3	121*	16	0	-10	-5	1	130	i
SMILES	Beta2AR agonist	TAAR1 agonist	m5-HT2A agonist	MC4R antagonist	TAAR1 antag	MC4R ag barr	B2AR ag CP1	B2AR FAP counter
Cc1ccc(S(=O)(=O)N(C)CC(=O)OCC(=O)NC(c2ccccc2)c2ccccc2)cc1	9	8	0	24	13	-2	.	.
Cc1cccc(OCc2n(CC(=O)OC3CC(C)CCC3C(C)C)c3ccccc3[n+]2C)c1 (configuration not stated)	10	.	-7	-3	.	23*	96	i
CCOC(=O)C1(Cc2cccc(F)c2)CCN(C2CCOCC2)CC1	1	13	-1	1	4	-2	.	.
CCOC(=O)N1CCN(c2nnc(-c3ccc(C)cc3)c3ccccc23)CC1	45*	-3	9	13	0	0	33*	i
O=C(NCCNc1ccc([N+](=O)[O-])cc1)c1ccccc1Br	46*	2	-3	-4	-7	-2	105	i
COc1cc2c(c(OC)c1OC)-c1ccc(OC)c(=O)cc1C(NC(C)=O)CC2 (configuration not stated)	24	3	9	-25	-28	0	.	.
O=C(c1ccc(OC2CCN(Cc3ccc(F)cc3)CC2)cc1)N1CCCC1	43*	5	-7	-2	-28	0	46*	i
COc1ccc(CCNC(=O)Cc2cccc(C(F)(F)F)c2)cc1OC	83*	0	2	2	4	0	102	i
CCOC(=O)CS(=O)(=O)CC(=O)Nc1ccc([N+](=O)[O-])cc1OC	86*	0	2	-4	1	2	90	i
Cc1ccc2c(c1)C(=O)C(=O)N2CCCOc1ccccc1C	42*	4	1	-26	21	-2	91	i
O=C(NCCC1CCCCN1S(=O)(=O)c1ccc(F)cc1)C(=O)NCc1cccnc1 (configuration not stated)	4	0	-3	6	-10	0	.	.
Cn1nnnc1Sc1ncnc2scc(-c3ccc(Cl)cc3)c12	85*	-1	-7	-20	-1	-1	6.3*	i
O=c1onc(-c2ccccc2)c2ccccc12	0	-1	-1	6	-29	-1	.	.
